# High-throughput results (PubChem BioAssay)
# NadD block = inhibitors of S. aureus NadD, primary screen, biochemical, colorimetric, uHTS; purified NadD enzyme, colorimetric absorbance read-out; actives 0.78% (n = 360,000); Nicotinate-nucleotide adenylyltransferase NadD (Staphylococcus aureus N315); inhibition, % at 20 µM; in the data active means inhibition above about 26%
# LMPTP block = LMPTP phosphatase inhibitors, primary screen, biochemical, fluorescence intensity, uHTS; actives 0.22% (n = 360,000); Low molecular weight phosphotyrosine protein phosphatase (Homo sapiens), P24666; recombinant LMPTP-A, OMFP fluorogenic substrate; inhibition, % at 20 µM;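 active means compounds that cut the enzyme signal by at least half of the control window in the single-dose screen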;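 further: plate controls were DMSO wells with enzyme plus substrate for no effect and substrate without enzyme for full effect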
#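 Test system – LMPTP-A phosphatase enzyme · Quantity – 0.625 nM LMPTP-A final · Reagent – OMFP substrate, 400 µM final · Dosing – one test concentration per compound, 20 µM, with 3% DMSO overall · Timing – 50 min enzyme reaction at room temperature, protected from light · Detection – fluorescence intensity · Controls – substrate-only low control, DMSO enzyme-plus-substrate high control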
# STEP block = STEP phosphatase inhibitors, primary screen, biochemical, fluorescence intensity, uHTS | Tyrosine-protein phosphatase non-receptor type 5 (Homo sapiens), P54829 | recombinant STEP, OMFP fluorogenic substrate | inhibition, % at 20 µM | actives 0.25% (n = 360,000);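 active means inhibition at 20 µM, scaled per plate between control wells, above about 37%, limit read from the data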;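 further: 0% = DMSO with enzyme and substrate and 100% = substrate only without enzyme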
# Target sequence (P54829 whole entry, looked up): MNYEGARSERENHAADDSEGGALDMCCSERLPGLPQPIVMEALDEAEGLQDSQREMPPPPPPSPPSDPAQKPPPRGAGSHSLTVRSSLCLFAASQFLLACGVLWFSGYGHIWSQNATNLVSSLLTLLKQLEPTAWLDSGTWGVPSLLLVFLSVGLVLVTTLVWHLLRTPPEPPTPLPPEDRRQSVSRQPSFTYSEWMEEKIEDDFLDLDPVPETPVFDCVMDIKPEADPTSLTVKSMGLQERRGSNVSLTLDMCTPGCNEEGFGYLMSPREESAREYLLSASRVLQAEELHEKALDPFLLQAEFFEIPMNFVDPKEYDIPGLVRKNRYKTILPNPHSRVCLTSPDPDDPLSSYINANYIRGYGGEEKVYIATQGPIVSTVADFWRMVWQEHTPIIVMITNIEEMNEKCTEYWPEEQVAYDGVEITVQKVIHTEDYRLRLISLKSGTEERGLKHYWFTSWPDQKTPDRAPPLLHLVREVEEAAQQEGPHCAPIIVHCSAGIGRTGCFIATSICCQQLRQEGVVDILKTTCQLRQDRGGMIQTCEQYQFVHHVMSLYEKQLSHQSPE
#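 material = STEP tyrosine phosphatase | reagent = fluorogenic phosphatase substrate OMFP at 25 µM final | doses = single compound dose of 20 µM, 1% DMSO final | schedule = 20 min reaction, room temperature, in the dark | measured by = fluorescence, 480/540 nm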
# rCAG RNA binder = binders of r(CAG) RNA repeats, primary screen, biochemical, fluorescence; inhibition, % at 3 µM; actives 1.3% (n = 370,000); r(CAG) RNA repeat, TO-PRO-1 dye displacement fluorescence;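 active means inhibition above the plate cutoff, the mean of all test compounds on that plate plus 3 SD, cut at about 35% in these data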;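 further: 0% = DMSO alone and 100% = 100 µM mitoxantrone as full dye displacement; higher means more dye released from RNA so lower well fluorescence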
# Scp1 inh = Scp-1 phosphatase inhibitors, primary screen, biochemical, colorimetric, uHTS. Carboxy-terminal domain RNA polymerase II polypeptide A small phosphatase 1 (Homo …. Recombinant Scp1, phosphopeptide, malachite green phosphate absorbance. inhibition, % at 20 µM. actives 0.88% (n = 340,000);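 active means inhibition above about 50% at 20 µM, limit read from the data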;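 further: plate controls were DMSO wells with enzyme for no effect and wells lacking enzyme for full effect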
#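 Assay system: SCP-1 catalytic fragment, aa 76-261 | Buffer or medium: Tris acetate buffer pH 5.5 with MgCl2 and Tween-20 | Compound: One concentration, 20 µM, with 1.0% DMSO | Also added: Phospho 17-mer peptide substrate | Signal: Absorbance at 630 nm | Incubation: 45 min enzyme reaction at room temperature | Measure: % inhibition of SCP-1 phosphate liberation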
# NadD conf = inhibitors of S. aureus NadD, confirmation, biochemical, colorimetric, single concentration; AID 624309, 2012; inhibition, % at 20 µM; purified S. aureus NadD, colorimetric enzyme assay; shares compounds with NadD block; actives 13% (n = 2,000); in the data active means inhibition mostly above about 42%, no sharp cut-off; inactive means mostly below about 42%
# * hit, by the source's call; . = no result given. In the library only some 2.6% were active in any assay of this set; here they are far more common.
SMILES,NadD block,LMPTP block,STEP block,rCAG RNA binder,Scp1 inh,NadD conf
COc1cc2c(cc1NC(=O)C(C)N1CCN(S(=O)(=O)c3ccccc3[N+](=O)[O-])CC1)oc1ccccc12 (stereo not drawn),38*,0,2,4,9,-1
CCCCNS(=O)(=O)CC1NCc2ccccc21 (stereo not drawn),.,.,.,7,.,.
Cc1cc2cc(CNC(=S)NC3CCCCC3)ccc2n1C,34*,5,3,5,4,6
COc1ccc(CN2CCC(CNC(=O)NC3CCCC3)CC2)cc1,.,.,.,-1,.,.
O=C(Nc1ccc(N2CCCC2)cc1)c1ccc2ccccc2c1,34*,7,7,1,-3,12
Cc1cc(C(=O)N2CCN(C/C=C/c3ccccc3)CC2)cs1,12,1,0,.,-8,.
COc1ccccc1NC(=O)c1c(Nc2ccccc2C)sc(C(=O)Nc2cccc(Cl)c2)c1N,35*,5,-2,26,-10,47*
CCn1c2ccccc2c2cc(NC(=O)CSc3nnc(-c4ccc(OC)cc4)n3N)ccc21,30*,1,-3,8,8,33
CCOC(=O)[C@]12CCCC=C1N(CCc1ccc(Cl)cc1)C(=O)[C@@H]2CC(=O)NCCC(C)C,.,.,.,2,.,.
Cc1ccc(Cn2c(/C=C/c3ccco3)nc3ccccc32)cc1,32*,8,0,5,6,41
COc1ccc(/C=C(\C#N)c2nc3ccc(C)cc3[nH]2)cc1Oc1ccc(C(F)(F)F)cc1[N+](=O)[O-],32*,-2,-1,7,-17,-20
O=C/C(=C\Nc1ccc(Cl)cn1)c1nc2cc(Cl)ccc2o1,38*,0,3,4,-7,8
Cc1cccn2c(=O)c(/C=C(\C#N)S(=O)(=O)c3ccccc3)c(N3CCN(c4ccccc4)CC3)nc12,43*,2,1,3,7,1
O=[N+]([O-])c1ccc(O)c(-c2nc(-c3ccccc3)c(-c3cccs3)[nH]2)c1,34*,6,1,5,0,10
O=C(/C=C/c1ccccc1)NC(NC(=S)Nc1cccc(O)c1)C(Cl)(Cl)Cl (stereo not drawn),-1,3,-2,24,-9,.
CN1Cc2nnn(Cc3ccccc3)c2-c2cc(F)ccc2S1(=O)=O,.,.,.,2,.,.
COC(=O)c1ccc(Cn2ccc3ccc(-c4ccc5ccn(C(=O)C6CCCCC6)c5c4)cc32)cc1,.,.,.,19,.,.
COc1ccc(C2CCC3(CCC(=O)N3CCOC(=O)NCc3ccc(Cl)cc3)CC2)cc1 (stereo not drawn),.,.,.,3,.,.
Cc1cc(=O)oc2cc(OCc3ccc(C(=O)OCC(=O)Nc4ccc(N(C)C)cc4)cc3)ccc12,35*,3,8,15,2,5
CCCc1cc2c(=O)c(-c3nc4ccccc4s3)c(COCC(=O)O)oc2cc1O,30*,1,0,55*,11,30
CCc1cc2c(=O)c(-c3cnn(-c4ccccc4)c3)c(C)oc2cc1OCC(=O)Nc1ccc(F)c(F)c1,33*,2,-2,3,-8,7
CC(C)(C)N1Cc2nnn(Cc3ccccc3)c2-c2cc(N3CCCCC3)ccc2S1(=O)=O,.,.,.,2,.,.
COC(=O)c1ccc(Cn2nnc3c(=O)[nH]c(C4CCCN(S(=O)(=O)c5cccc(Cl)c5)C4)nc32)cc1 (stereo not drawn),33*,3,1,3,-1,15
CCCCCCCCN1CCS(=O)(=O)N(Cc2ccc(F)cc2)C(C(=O)OC)C1 (stereo not drawn),.,.,.,2,.,.
CCCCOCCCNC(=O)C[C@H]1C[C@@]2(C(=O)OC)C(=C[C@H](C(C)(C)C)O[C@@H]2C)N(Cc2cccc3ccccc23)C1=O,.,.,.,9,.,.
SMILES,NadD block,LMPTP block,STEP block,rCAG RNA binder,Scp1 inh,NadD conf
CCCCOCC1CN(CCCC)S(=O)(=O)c2c(cccc2Sc2ccc(SC)cc2)O1 (stereo not drawn),.,.,.,6,.,.
O=C(CSc1nc2ccccc2o1)NN=C/C=C\c1ccccc1[N+](=O)[O-],.,.,.,14,.,.
Cc1ccccc1CN1C(=O)C(C)Sc2ccc(-c3ccco3)cc21 (stereo not drawn),43*,1,2,31,.,50*
COc1ccccc1-n1c(=O)c(C#N)c(-c2ccc([N+](=O)[O-])cc2)c2cc(C(=O)c3ccccc3O)cnc21,38*,2,3,7,-14,12
CC(C)C[C@@H]1COc2cc(N3CCSCC3)ccc2S(=O)(=O)N1C,.,.,.,5,.,.
O=C(O)C1=CC[C@@H](c2ccc(Cl)cc2)N(S(=O)(=O)c2ccc(Cl)cc2)[C@H]1c1cccc(Cl)c1,11,4,0,14,0,.
C[C@@H]1COc2cc(Br)ccc2S(=O)(=O)N1Cc1cn(Cc2ccc(F)cc2)nn1,.,.,.,2,.,.
C=CCn1c(=NC(=O)c2cc(Cl)sc2Cl)sc2cc(S(N)(=O)=O)ccc21,17,1,-1,10,-8,.
Cc1ccc([N+](=O)[O-])cc1S(=O)(=O)N(C(=O)c1ccncc1)c1ccc2oc3c(c2c1)CCCC3,28,0,1,12,20,.
CCOC(=O)Cc1c(C)nc2c(C#N)c[nH]n2c1=O,0,-2,2,5,5,.
Cc1n[nH]c(C)c1S(=O)(=O)NCCc1ccccc1F,.,.,.,1,.,.
O=C(Nc1ccc(N2CCCC2)cc1)c1ccc([N+](=O)[O-])cc1Cl,36*,36,1,-2,1,-2
O=C(N/N=C/c1ccncc1)c1cc2ccccc2o1,-2,0,-1,-3,-3,.
Cc1ccc(C)c(N2CCN(C(=O)c3ccc(Cn4c(=S)[nH]c5ccc(N6CCOCC6)cc5c4=O)cc3)CC2)c1,30*,0,1,18,-7,-3
COc1ccccc1NS(=O)(=O)c1cc(NC(=O)Nc2ccc(Cl)cc2Cl)ccc1N1CCCCC1,43*,2,6,13,4,17
O=C1NC(=Nc2ccccc2Cl)S/C1=C\c1ccc(C(=O)O)cc1,-2,-1,4,1,5,.
Cc1ccc(C(=O)NC(=S)Nc2ccc(-c3ccc(CO)o3)cc2)cc1,0,2,0,20,-6,.
